Sampled rows, rich in hits. Any-hit rate of the full collection: about 2.8%.
pCIP destab: p/CIP protein destabilization. actives 0.01% (n = 290,000). F442A p/CIP-EGFP cells, EGFP fluorescence, 16 h. AID 1984. decrease of EGFP signal, % at 10 µM;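 active means EGFP signal decrease of at least 30% at 10 µM or well 3 SD below plate mean, unless failing retest; inactive means the rest, including hits failing retest or dose response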
UBC13 polyUb: human UBC13 polyubiquitination inhibition; P61088; UBC13 polyubiquitin chain formation, TR-FRET; actives 0.47% (n = 330,000); inhibition, % at 20 µM; in the data active means inhibition above about 45%, passing the limit was not always enough; inconclusive means no clear call, values can overlap the other calls
Target sequence (P61088 whole entry, looked up): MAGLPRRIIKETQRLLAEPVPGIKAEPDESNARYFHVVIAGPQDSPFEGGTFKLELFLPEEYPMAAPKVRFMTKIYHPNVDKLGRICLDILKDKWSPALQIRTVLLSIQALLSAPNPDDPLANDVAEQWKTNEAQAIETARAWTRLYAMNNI
PP1 inh: counter-screen for PP5 inhibitors: inhibitors of human PP1-alpha | P62136 | purified PP1alpha, OMFP fluorescence | inhibition, % at 6.7 µM | actives 0.9% (n = 320,000) | AID 2235;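 active means inhibition above the mean inhibition of all tested compounds plus 3 SD, computed separately for each screening campaign, cut at about 15% in these data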
Target sequence (P62136 whole entry, looked up): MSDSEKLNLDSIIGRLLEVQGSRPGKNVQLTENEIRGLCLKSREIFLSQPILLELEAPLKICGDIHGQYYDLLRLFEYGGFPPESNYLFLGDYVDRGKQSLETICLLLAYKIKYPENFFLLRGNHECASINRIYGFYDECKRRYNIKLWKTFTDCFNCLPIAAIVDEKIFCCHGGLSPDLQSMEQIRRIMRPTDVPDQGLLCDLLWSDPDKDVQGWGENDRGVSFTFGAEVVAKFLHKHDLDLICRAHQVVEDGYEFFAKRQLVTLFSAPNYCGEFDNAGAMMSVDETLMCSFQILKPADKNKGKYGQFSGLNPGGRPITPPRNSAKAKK
AI-2 QS mod: Vibrio harveyi AI-2 quorum sensing modulation; Vibrio harveyi JMH597 AI-2 luminescence/OD600 ratio, 9 h; stronger effect = lower value; strain lacks LuxN and CqsS sensors; 0 = neutral-control median; activity change, % at 7.5 µM; actives 0.4% (n = 300,000); in the data active means activity change below about -75%, passing the limit was not always enough; inconclusive means no clear call, values can overlap the other calls;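 further: luminescence divided by OD600 gain over 9 h not by final OD600 alone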
T cruzi repl: T. cruzi replication inhibition; T. cruzi beta-gal in NIH3T3, luminescence, 90 h; inhibition, % (concentration not given with the values); actives 1.4% (n = 300,000); AID 1885;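 active means mean inhibition across valid replicates above about 55%, limit read from the data; inconclusive means mean below that limit but half or more replicates reach it; inactive means mean below it, under half of replicates reach it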;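 further: signal also drops with host cell toxicity which is not excluded here; higher percent means less beta-gal luminescence so fewer parasites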
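Incubation – ≥90 h infection period, 3 h prior cell attachment · System – NIH/3T3 fibroblasts plus reporter T. cruzi · Doses – compound pinned at 50 nL/well, DMSO · Read-out basis – percent inhibition of parasite-derived β-gal signal · Signal – luminescent β-galactosidase signal after 60 min lysis · Also added – 5000 T. cruzi trypomastigotes/well · Medium – Low-serum DMEM with 2% FBS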
JMH597 growth rt: retest Vibrio harveyi JMH597 growth inhibition. OD600 absorbance, 9 h; lacks LuxN and CqsS sensors. shares compounds with AI-2 QS mod. actives 1% (n = 750). growth inhibition, % at 7.5 µM;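 active means every replicate shows growth inhibition above 50%; inconclusive means at least half, but not all, replicates pass that cutoff; inactive means fewer than half of replicates pass it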
BB721 lum counter: retest counter-screen: BB721 constitutive quorum sensing luminescence decrease | shares compounds with AI-2 QS mod | Vibrio harveyi BB721 luminescence, 9 h | inhibition, % at 7.5 µM | actives 95% (n = 750) | AID 2727;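 active means inhibition above about 80% in every replicate, not just on average, limit read from the data; inconclusive means at least half of replicates past the limit, but not all; inactive means fewer than half of replicates past the limit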
BB721 growth rt: retest: blocks Vibrio harveyi BB721 growth | shares compounds with AI-2 QS mod | actives 3% (n = 750) | growth inhibition, % at 7.5 µM | AID 2728 | OD600 absorbance, 9 h;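 active means every replicate shows growth inhibition above 50%; inconclusive means at least half but not all replicates above 50% inhibition; inactive means under half of replicates above 50% inhibition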
AI-2 QS JMH597: Vibrio harveyi AI-2 signaling luminescence modulation – JMH597 strain, confirmation; shares compounds with AI-2 QS mod; Vibrio harveyi JMH597 AI-2 quorum sensing luminescence, 9 h; luxN and CqsS knockout, AI-2 only; inhibition, % at 7.5 µM; actives 97% (n = 750); AID 2736;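 active means every replicate shows more than 75% inhibition of signal versus neutral control wells; inconclusive means half to three quarters of replicates exceed 75% inhibition; inactive means fewer than half of replicates exceed 75% inhibition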
Large screens that a line does not name were inactive (follow-up assays come after a bar, where shown).

O=C(CCN1C(=O)CSC1=O)Nc1ccc(Br)cc1	AI-2 QS mod -80 | JMH597 growth rt inactive | BB721 lum counter inactive | BB721 growth rt inactive | AI-2 QS JMH597 inactive
COc1ccc(CC(=O)Nc2ccc(S(=O)(=O)NCC3CCCO3)cc2)cc1 (stereo unspecified)	AI-2 QS mod -93 | JMH597 growth rt inactive | BB721 lum counter 99 | BB721 growth rt inactive | AI-2 QS JMH597 100
Nc1cc(Nc2ccc(Br)cc2)nc(N)n1	AI-2 QS mod -96 | JMH597 growth rt inactive | BB721 lum counter 99 | BB721 growth rt inactive | AI-2 QS JMH597 99
Oc1ccc(-c2csc(Nc3ncccn3)n2)c(O)c1	none
Cc1c(Cl)cccc1NC(=S)NCCc1ccc(C(F)(F)F)cc1	none
c1ccc(-c2ccc(-c3ccncn3)cc2)cc1	none (no result: pCIP destab)
Cc1ccsc1C(=O)NCCc1c[nH]c2ccccc12	AI-2 QS mod -82 | JMH597 growth rt inactive | BB721 lum counter 92 | BB721 growth rt inactive | AI-2 QS JMH597 94
C=Cn1c(C(=O)O)ccc1-c1ccc(CC)cc1	AI-2 QS mod -87 | JMH597 growth rt inactive | BB721 lum counter inactive | BB721 growth rt inactive | AI-2 QS JMH597 100
CN(C)CCCN(C(=O)c1ccc(S(=O)(=O)N2CCCCCC2)cc1)c1nc2ccc(F)cc2s1	none
O=C(Nc1cc(-c2ccccc2)[nH]n1)c1ccccc1F	AI-2 QS mod -86 | JMH597 growth rt inactive | BB721 lum counter 92 | BB721 growth rt inactive | AI-2 QS JMH597 94
CCCc1cc(C(=O)Nc2ccc(F)c(Cl)c2)no1	AI-2 QS mod -82 | JMH597 growth rt inactive | BB721 lum counter 96 | BB721 growth rt inactive | AI-2 QS JMH597 97
COc1cc(SC)ccc1C(=O)NCCc1c[nH]c2ccccc12	none
O=C(Cn1cncn1)c1ccc(Cl)cc1	none
CCOC(=O)Cc1cc(=O)n2[nH]c(C)c(-c3ccccc3OC)c2n1	none
O=C(Nc1cnn(Cc2ccc(Cl)cc2)c1)c1cccs1	AI-2 QS mod -89 | JMH597 growth rt inactive | BB721 lum counter 96 | BB721 growth rt inactive | AI-2 QS JMH597 97
CC(CCc1ccccc1)NC(=O)c1cccc(F)c1 (stereo unspecified)	none
Cc1ccc(C(=O)CCC(=O)Nc2cccc(C)c2)cc1	AI-2 QS mod -89 (no result: PP1 inh) | JMH597 growth rt inactive | BB721 lum counter 96 | BB721 growth rt inactive | AI-2 QS JMH597 97
O=C(c1ccc2ncsc2c1)N1CCCCC1	none
Cc1c(C(=O)NC2CCN(Cc3ccccc3)C2)oc2ccc(Br)cc12 (stereo unspecified)	none
O=C(NCCc1c[nH]c2ccccc12)c1ccc(Cl)cc1	AI-2 QS mod -85 | JMH597 growth rt inactive | BB721 lum counter 93 | BB721 growth rt inactive | AI-2 QS JMH597 95
Cc1cc(-c2nnc(SCC(=O)Nc3ccccc3Cl)n2C)no1	none
O=C(/C=C/c1ccccc1Cl)Nn1cnc2ccccc2c1=O	AI-2 QS mod -78 | JMH597 growth rt inactive | BB721 lum counter 96 | BB721 growth rt inactive | AI-2 QS JMH597 98
CCC1CCCCN1S(=O)(=O)c1ccc(C(=O)N(CCCN(C)C)c2nc3cc4c(cc3s2)OCO4)cc1 (stereo unspecified)	none
COc1ccc(NC(=O)CN(c2ccc(OC)c(Cl)c2)S(=O)(=O)c2ccccc2)cc1	AI-2 QS mod inconclusive | JMH597 growth rt inactive | BB721 lum counter inactive | BB721 growth rt inactive | AI-2 QS JMH597 inactive
NC(N)=N/N=C/c1cccc([N+](=O)[O-])c1O	none
c1ccc(CCNc2nc(-c3cccnc3)cs2)cc1	none
CCCCN1/C(=C/c2cccc[n+]2C)Sc2cc(NC(C)=O)ccc21	none
O=S(=O)(Nc1cccc(-c2ccc(N3CCCCCC3)nn2)c1)c1ccc(F)cc1	none
CN(C)S(=O)(=O)c1cc(NC(=O)CNCc2ccccc2)ccc1Cl	none
CC(C)(C)c1ccc(OCC(=O)NN2Cc3ccccc3C2=N)cc1	AI-2 QS mod -89 | JMH597 growth rt inactive | BB721 lum counter inconclusive | BB721 growth rt inactive | AI-2 QS JMH597 88
COc1ccc(CC(=O)O/N=C(\N)c2ccccn2)cc1	AI-2 QS mod inconclusive | JMH597 growth rt inactive | BB721 lum counter 84 | BB721 growth rt inactive | AI-2 QS JMH597 88
O=C(Nn1cnc2ccccc2c1=O)c1ccccc1Cl	none
COc1ccc(/C(N)=N/OC(=O)Cc2ccc(C)cc2)cc1	AI-2 QS mod -91 | JMH597 growth rt inactive | BB721 lum counter 95 | BB721 growth rt inactive | AI-2 QS JMH597 97
O=C(NCCc1c[nH]c2ccccc12)C(=O)c1c[nH]c2ccccc12	AI-2 QS mod -90 | JMH597 growth rt inactive | BB721 lum counter 96 | BB721 growth rt inactive | AI-2 QS JMH597 97
C#C[C@]1(O)CC[C@H]2[C@@H]3CCC4=Cc5oncc5C[C@]4(C)[C@H]3CC[C@@]21C	none (no result: pCIP destab)
O=C(Nc1ccc(Cl)cc1)Nn1cnc2ccccc2c1=O	AI-2 QS mod -98 | JMH597 growth rt inactive | BB721 lum counter 100 | BB721 growth rt inactive | AI-2 QS JMH597 100
O=C(Nc1ccc(N2CCOCC2)cc1)c1nc2ccccc2s1	none
COc1ccc(CC(=O)Nc2ccc(C(N)=O)cc2)cc1	AI-2 QS mod inconclusive | JMH597 growth rt inactive | BB721 lum counter 85 | BB721 growth rt inactive | AI-2 QS JMH597 89
O=C(Nc1cc(-c2ccccc2)[nH]n1)c1ccccc1	AI-2 QS mod -79 | JMH597 growth rt inactive | BB721 lum counter 88 | BB721 growth rt inactive | AI-2 QS JMH597 93
O=C(/C=C/c1ccccc1)Nn1cnc2ccccc2c1=O	AI-2 QS mod -88 | JMH597 growth rt inactive | BB721 lum counter 98 | BB721 growth rt inactive | AI-2 QS JMH597 99
COc1ccc(OC)c(C(C)NC(=O)Nc2ccccc2)c1 (stereo unspecified)	none
COc1cc(OC)c(OC)cc1CN1CCCC(C(=O)N2CCCCC2)C1 (stereo unspecified)	none
O=C(CN1C(=O)c2ccccc2C1=O)Nc1ccc(S(=O)(=O)NCC2CCCO2)cc1 (stereo unspecified)	AI-2 QS mod -91 | JMH597 growth rt inactive | BB721 lum counter 96 | BB721 growth rt inactive | AI-2 QS JMH597 97
CC(C)(C)OC(=O)NCCCCCNC(=O)c1nc[nH]c1C(=O)NCCCCCNC(=O)OC(C)(C)C	none (no result: pCIP destab, PP1 inh, AI-2 QS mod, T cruzi repl)
CC(COc1ccc(C(C)C)cc1)NC(=O)c1ccc(Br)o1 (stereo unspecified)	AI-2 QS mod -83 | JMH597 growth rt inactive | BB721 lum counter 88 | BB721 growth rt inactive | AI-2 QS JMH597 93
O=C(NCCc1c[nH]c2ccccc12)c1ccc(F)cc1F	AI-2 QS mod -82 | JMH597 growth rt inactive | BB721 lum counter 95 | BB721 growth rt inactive | AI-2 QS JMH597 97

High-throughput results (PubChem BioAssay)
